Tests used:
[1] = Cytotoxicity against human U937 cells at 30 uM after 48 hrs by LDH assay; assay type: cell-based; settings: u-937, 48 h
Outline: (§1)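 U937 cells (DSMZ; RPMI, 10% FCS, 37 °C, 5% CO2) seeded at 1.5 × 10^4 cells/well, exposed to test agent or DMSO vehicle for 48 h. Supernatant collected after centrifugation; LDH release quantified by kit, expressed relative to detergent-lysed maximum (100%). Three experiments, mean ± S.E.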

[2] = molecular target: T1, Polyunsaturated fatty acid lipoxygenase ALOX12 (Homo sapiens) (UniProt P18054); assay: Inhibition of 12-LO-mediated 12-HPETE formation in human platelets using arachidonic acid as substrate assessed as residual activity at 50 uM preincubated for 15 mins before substrate addition measured after 10 mins
T1 sequence (whole entry): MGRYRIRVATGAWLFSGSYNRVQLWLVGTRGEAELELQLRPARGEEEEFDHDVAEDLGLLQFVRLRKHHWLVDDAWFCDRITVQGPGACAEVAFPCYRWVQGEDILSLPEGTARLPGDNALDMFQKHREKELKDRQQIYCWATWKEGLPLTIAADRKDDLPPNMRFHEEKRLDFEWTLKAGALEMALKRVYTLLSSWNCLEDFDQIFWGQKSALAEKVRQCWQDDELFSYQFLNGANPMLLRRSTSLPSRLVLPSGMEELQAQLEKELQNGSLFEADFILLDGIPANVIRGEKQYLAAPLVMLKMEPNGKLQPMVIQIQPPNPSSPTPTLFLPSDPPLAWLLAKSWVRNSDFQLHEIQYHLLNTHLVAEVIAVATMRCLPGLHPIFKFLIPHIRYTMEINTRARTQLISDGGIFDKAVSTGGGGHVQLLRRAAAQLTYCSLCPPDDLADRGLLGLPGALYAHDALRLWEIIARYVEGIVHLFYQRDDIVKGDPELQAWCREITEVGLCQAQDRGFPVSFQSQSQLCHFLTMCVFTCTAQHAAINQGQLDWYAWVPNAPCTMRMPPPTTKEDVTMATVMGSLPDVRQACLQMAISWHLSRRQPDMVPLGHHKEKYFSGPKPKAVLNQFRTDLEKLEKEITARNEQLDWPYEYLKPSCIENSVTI
Outline: (§2)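 Freshly isolated human platelets (10^8 in 1 ml PBS pH 7.4 with 1 mg/ml glucose and 1 mM CaCl2) preincubated with compound or DMSO 15 min at 37 °C, then 10 µM AA added; 10 min at 37 °C, stopped with ice-cold methanol. HPLC: 12-H(P)ETE for 12-LO, 12-HHT for COX-1; percent of DMSO control, n ≥ 3, mean ± S.E.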

[3] = molecular target: T2, Polyunsaturated fatty acid lipoxygenase ALOX15 (Homo sapiens) (UniProt P16050); assay: Inhibition of 15-LO1-mediated 15-HPETE formation in human eosinophil using arachidonic acid as substrate assessed as residual activity at 50 uM preincubated for 15 mins before substrate addition measured after 10 mins
T2 sequence (whole entry): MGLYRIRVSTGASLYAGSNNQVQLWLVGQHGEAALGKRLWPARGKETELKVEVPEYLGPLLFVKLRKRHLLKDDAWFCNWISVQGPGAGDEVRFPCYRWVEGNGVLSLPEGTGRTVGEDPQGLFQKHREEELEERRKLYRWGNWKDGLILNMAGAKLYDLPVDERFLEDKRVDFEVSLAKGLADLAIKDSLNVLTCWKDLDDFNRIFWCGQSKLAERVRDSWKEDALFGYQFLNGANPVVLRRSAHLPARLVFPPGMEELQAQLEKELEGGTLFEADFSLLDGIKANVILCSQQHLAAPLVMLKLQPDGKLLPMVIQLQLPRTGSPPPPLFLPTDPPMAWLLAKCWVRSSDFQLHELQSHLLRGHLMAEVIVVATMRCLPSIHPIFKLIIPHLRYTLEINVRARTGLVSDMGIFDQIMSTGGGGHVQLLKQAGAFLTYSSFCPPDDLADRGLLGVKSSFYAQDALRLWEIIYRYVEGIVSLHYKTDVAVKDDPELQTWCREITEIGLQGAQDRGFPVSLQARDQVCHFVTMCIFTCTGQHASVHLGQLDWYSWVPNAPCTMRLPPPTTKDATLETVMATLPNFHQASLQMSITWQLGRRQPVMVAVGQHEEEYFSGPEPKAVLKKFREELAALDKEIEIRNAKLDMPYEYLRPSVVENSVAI
Outline: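 Freshly isolated human PMNL (5 × 10^6/ml PBS-glucose, 1 mM CaCl2), with 15-LO1 from contaminating eosinophils, preincubated with compound 15 min at 37 °C; stimulated with 2.5 µM A23187 plus 20 µM AA for 10 min at 37 °C, methanol stop. 15-H(P)ETE peak quantified by HPLC as percent of DMSO control; n ≥ 3, mean ± S.E.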

[4] = molecular target: Prostaglandin G/H synthase 1 (Homo sapiens) (UniProt P23219); assay: Inhibition of COX1 in human platelets using arachidonic acid as substrate assessed as residual activity at 50 uM preincubated for 15 mins before substrate addition measured after 10 mins; outline: as §2
Chain of Prostaglandin G/H synthase 1 (Homo sapiens) (P23219 whole entry): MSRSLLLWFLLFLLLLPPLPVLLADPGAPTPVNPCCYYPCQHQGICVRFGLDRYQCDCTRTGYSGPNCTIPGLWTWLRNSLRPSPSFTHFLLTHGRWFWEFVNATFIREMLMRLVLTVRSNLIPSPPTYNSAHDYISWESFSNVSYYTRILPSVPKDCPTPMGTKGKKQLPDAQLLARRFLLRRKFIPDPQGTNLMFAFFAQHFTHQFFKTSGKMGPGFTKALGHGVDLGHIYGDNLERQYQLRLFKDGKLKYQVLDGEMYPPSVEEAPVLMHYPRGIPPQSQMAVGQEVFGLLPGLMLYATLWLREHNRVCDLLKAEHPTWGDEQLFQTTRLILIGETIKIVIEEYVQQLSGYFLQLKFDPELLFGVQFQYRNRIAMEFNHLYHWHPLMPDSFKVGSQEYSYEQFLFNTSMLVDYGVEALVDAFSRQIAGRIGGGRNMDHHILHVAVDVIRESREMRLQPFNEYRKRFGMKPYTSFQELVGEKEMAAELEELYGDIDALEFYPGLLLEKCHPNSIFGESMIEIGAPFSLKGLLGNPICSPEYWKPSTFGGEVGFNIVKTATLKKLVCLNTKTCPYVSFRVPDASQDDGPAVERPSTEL

[5] = molecular target: T3, Prostaglandin G/H synthase 2 (Homo sapiens) (UniProt P35354); assay: Inhibition of COX2-mediated PGE2 formation in IL1beta/TNFalpha-stimulated human HeLa cells using arachidonic acid as substrate assessed as residual activity at 50 uM measured after 30 mins by ELISA; assay type: cell-based
T3 sequence (whole entry): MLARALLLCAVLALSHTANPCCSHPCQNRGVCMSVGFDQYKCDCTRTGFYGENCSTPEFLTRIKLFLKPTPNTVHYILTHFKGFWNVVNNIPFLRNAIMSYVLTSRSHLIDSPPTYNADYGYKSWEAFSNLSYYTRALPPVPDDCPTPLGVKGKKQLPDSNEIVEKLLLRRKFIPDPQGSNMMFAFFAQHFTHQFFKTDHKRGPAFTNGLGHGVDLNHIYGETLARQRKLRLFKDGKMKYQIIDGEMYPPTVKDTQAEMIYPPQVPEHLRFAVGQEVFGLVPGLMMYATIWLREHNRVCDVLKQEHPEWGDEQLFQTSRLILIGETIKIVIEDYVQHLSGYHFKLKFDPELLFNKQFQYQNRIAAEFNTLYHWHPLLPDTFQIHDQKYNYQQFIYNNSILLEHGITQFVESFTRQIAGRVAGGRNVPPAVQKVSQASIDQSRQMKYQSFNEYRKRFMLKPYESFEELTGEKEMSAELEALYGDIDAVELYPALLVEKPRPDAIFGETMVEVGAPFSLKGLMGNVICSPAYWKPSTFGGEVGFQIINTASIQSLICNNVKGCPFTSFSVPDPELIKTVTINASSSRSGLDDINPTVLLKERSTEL
Outline: (§3)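 HeLa cells (3 × 10^4/well) grown 24 h, then induced with 1 ng/ml IL1β and 5 ng/ml TNFα for 24 h; washed three times with PBS containing fatty-acid-free BSA 1 mg/ml. Medium with cytokines plus compound or DMSO for 30 min, stopped on ice; supernatant PGE2 by ELISA, percent of DMSO control. Three experiments, mean ± S.E.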

[6] = Cytotoxicity against human U937 cells at 100 uM after 48 hrs by LDH assay; assay type: cell-based; settings: u-937, 48 h; outline: as §1
[7] = molecular target: T3, Prostaglandin G/H synthase 2 (Homo sapiens); assay: Inhibition of COX2-mediated PGE2 formation in IL1beta/TNFalpha-stimulated human HeLa cells using arachidonic acid as substrate assessed as residual activity at 10 uM measured after 30 mins by ELISA; assay type: cell-based; outline: as §3
[8] = molecular target: Prostaglandin G/H synthase 1 (Homo sapiens) (UniProt P23219); assay: Inhibition of COX1 in human platelets using arachidonic acid as substrate assessed as residual activity at 10 uM preincubated for 15 mins before substrate addition measured after 10 mins; outline: as §2

| Compound | Activity [2] [%] | Activity [3] [%] | Activity [4] [%] | Activity [5] [%] | Activity [7] [%] | Activity [8] [%] | Activity [1] [%] | Activity [6] [%] |
| --- | --- | --- | --- | --- | --- | --- | --- | --- |
| Clc1ccc(-c2csc(Nc3ccc4c(c3)OCCO4)n2)cc1 | > 70 | > 70 | 6 | 5.5 |  |  |  |  |
| FC(F)(F)Oc1ccc(Nc2nc(-c3ccc(Cl)cc3)cs2)cc1 | > 70 | > 70 | 1.1 | 17.8 |  |  |  |  |
| COc1ccc(Nc2nc(-c3ccc(Cl)cc3)cs2)c(OC)c1 | > 70 | > 70 | > 70 | 18.4 |  |  |  |  |
| CCCCCC(O)c1cccc(OCc2ccc3ccccc3n2)c1 (stereo not given) [REV-5901] |  |  |  |  |  |  |  | 28.3 |
| CCOc1ccc(-c2csc(Nc3ccc(O)cc3)n2)cc1 | > 70 | > 70 | 16.6 | 2.1 |  |  |  |  |
| Oc1ccc(Nc2nc(-c3ccc(Cl)c(Cl)c3)cs2)cc1 | 32.6 | > 70 |  |  | 15.1 | 69.4 |  |  |
| Nc1ccc(-c2csc(Nc3ccc(O)cc3)n2)cc1 | > 70 | > 70 | 26.7 | 3.3 |  |  |  |  |
| FC(F)(F)c1ccc(Nc2nc(-c3ccc(Cl)cc3)cs2)cc1 | > 70 | > 70 | 2.7 | > 70 |  |  |  |  |
| FC(F)(F)c1cc(Nc2nc(-c3ccc(Cl)cc3)cs2)cc(C(F)(F)F)c1 | > 70 | > 70 | 13.7 | 45.1 |  |  | 18.2 |  |
| OC(c1ccc(Nc2nc(-c3ccc(Cl)cc3)cs2)cc1)(C(F)(F)F)C(F)(F)F | > 70 | > 70 | 2.6 | 42.9 |  |  | 21.7 |  |
| Cc1ccc(-c2csc(Nc3ccc(O)cc3)n2)cc1 | > 70 | 44.6 | 18.5 | 3.4 |  |  | 14 |  |
| Clc1ccc(-c2csc(Nc3cc(Cl)cc(Cl)c3)n2)cc1 | > 70 | > 70 | 2.3 | 30.9 |  |  |  |  |
| CC(=O)c1ccc(Nc2nc(-c3ccc(F)cc3)cs2)cc1 | > 70 | > 70 | 56.1 | 9.1 |  |  |  |  |
| Clc1ccc(-c2csc(Nc3ccc(N4CCOCC4)cc3)n2)cc1 | > 70 | > 70 | > 70 | > 70 |  |  |  |  |
| O=S(=O)(c1ccc(-c2csc(Nc3ccc(Cl)cc3)n2)cc1)N1CCOCC1 | > 70 | 41.3 | > 70 | 39.1 |  |  |  |  |
| Oc1ccc(-c2csc(Nc3ccc(F)cc3)n2)cc1 | 4.2 | 53.7 | 2.1 | 2.1 |  |  |  |  |
| Oc1cccc(Nc2nc(-c3ccccc3)cs2)c1 | > 70 | > 70 | 4.1 | 2.4 |  |  |  |  |
| CC(c1cc2ccccc2s1)N(O)C(N)=O (stereo not given) [ZILEUTON] |  |  |  |  |  |  |  | 1.5 |
| COc1ccc(Nc2nc(-c3ccc(Cl)cc3)cs2)cc1OC | > 70 | > 70 |  | 8.6 |  |  |  |  |
| Clc1ccc(-c2csc(Nc3ccc4c(c3)OCO4)n2)cc1 | > 70 | > 70 | 3.2 | 3.8 |  |  |  |  |

More lines, main results first:

| Activity [2] [%] | Activity [3] [%] | Activity [4] [%] | Activity [5] [%] | Activity [7] [%] | Activity [8] [%] | Compound | Activity [1] [%] | Activity [6] [%] |
| --- | --- | --- | --- | --- | --- | --- | --- | --- |
| > 70 | > 70 | 28.6 | 4.1 |  |  | Oc1ccc(Nc2nc(-c3ccc(Cl)cc3)cs2)cc1 | 17.5 |  |
| > 70 | > 70 | 7.7 | 5 |  |  | Clc1ccc(-c2csc(Nc3ccccc3)n2)cc1 |  |  |
| > 70 | > 70 |  |  | 9.1 | 67.4 | Oc1ccccc1Nc1nc(-c2ccc(Cl)cc2)cs1 | 0.9 |  |
| > 70 | 57 | 19.5 | 2.7 |  |  | Oc1cccc(Nc2nc(-c3ccc(Cl)cc3)cs2)c1 |  |  |
| > 70 | 50.3 | 2 | 2.3 |  |  | COc1ccc(-c2csc(Nc3ccccc3)n2)cc1 |  |  |
| 34.9 | 13 | 16.2 | 3.1 |  |  | Oc1ccc(Nc2nc(-c3ccccc3)cs2)cc1 | 5.5 |  |
| > 70 | 43.1 | 3.5 | 2.1 |  |  | Oc1ccc(-c2csc(Nc3ccc(Cl)cc3)n2)cc1 | 1.4 |  |
| > 70 | > 70 | 25.6 | 3.7 |  |  | COc1ccc(Nc2nc(-c3ccc(Cl)cc3)cs2)cc1 | 1.6 |  |
| > 70 | > 70 | 2.3 | 3.2 |  |  | COc1ccc(Nc2nc(-c3ccccc3)cs2)cc1 |  |  |
| > 70 | > 70 | 55.8 | 5.3 |  |  | COc1ccccc1Nc1nc(-c2ccc(Cl)cc2)cs1 |  |  |
| > 70 | > 70 | 38.7 | 59.9 |  |  | CC(=O)c1cccc(Nc2nc(-c3ccc(Cl)cc3)cs2)c1 |  |  |

From ChEMBL document CHEMBL3352533, “Multi-dimensional target profiling of N,4-diaryl-1,3-thiazole-2-amines as potent inhibitors of eicosanoid metabolism” (Eur J Med Chem, 2014)
